Reference: PMC3329777 (The Journal of Organic Chemistry, 2010)
Values after ≈ are worked out from the molar mass of the structure shown. Where two headings read alike, the source gives them in different places.

How the values were obtained:
[1] = Decomposition of polysulfanes with hydroxide ion, monitored by HPLC; format: physicochemical; conditions: 6A-F 2.5 mM, methanol/water 99.9:0.1, after 1 hr
Procedure, shortened: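 Test polysulfane mixture (2.5 mM) with acetanilide internal standard (0.25 mM) was treated with NaOH (0.625, 1.25, 1.875 or 2.5 mM) in methanol. After 1 h of equilibration, samples were analysed by reversed-phase C18 HPLC at 1 mL/min, rt, with UV at 254 nm. Elution used a methanol/water gradient of 15→95% methanol over 30 min, held 15 min.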

[2] = Ethanethiol-induced desulfuration; format: physicochemical
[3] = Intrinsic solubility determination; format: physicochemical
[4] = cited from earlier work
PC3 (prostate) cells = test: Cell proliferation assay; format: cell-based, human
Procedure, shortened: (§1)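 DU145, PC3 and MDA-MB-231 lines only. Cells came from ATCC frozen stocks. PC3 was grown in F12K, DU145 and MDA-MB-231 in DMEM, all with 10% FBS plus penicillin/streptomycin. Equal cell numbers were seeded and held at 37 °C, 5% CO2 until log phase. Medium was then replaced with test compound (0–30 μM) for 48 h, then removed and plates frozen at -80 °C. After thawing to rt, CyQuant reagent was added and fluorescence read at 485/530 nm. Eight replicates per concentration; values are cell-number increase versus untreated controls, mean ± SE.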

DU145 (prostate) cells = test: Cell proliferation assay; format: cell-based, human
Procedure, shortened: as §1

[5] = test system: MDA-MB-231 (breast) cells; test: Cell proliferation assay; format: cell-based, human
Procedure, shortened: as §1

[6] = test system: Jurkat (T-cell leukemia) cells; test: MTS cytotoxicity assay, Jurkat cells; format: cell-based; conditions: Homo sapiens, 24 h, read-out: IC50 Jurkat
Procedure, shortened: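 Jurkat line: cells were kept in RPMI-1640 with 10% fetal bovine serum and penicillin-streptomycin (100 U/mL / 100 μg/mL) at 37 °C, humidified 5% CO2. They were seeded at 2,000 cells/well in 96-well plates. After 24 h they were exposed to a range of test compound concentrations for […]. Growth was measured by MTS reagent with absorbance at 490 nm, expressed relative to compound-free controls, mean ± SE.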

[7] = test system: PC3, DU145, MDA-MB-231 and Jurkat cells; test: Antiproliferative activity against four human tumor cell lines; format: cell-based
[8] = room temperature, equilibrium time 24 h, average of three measurements

| SMILES | Polysulfanes and elemental sulfur distribution (HPLC, internal standard = 100) ([1]; 0.25 hydroxide ion equivalents) | Polysulfanes and elemental sulfur distribution (HPLC, internal standard = 100) ([1]; 0.5 hydroxide ion equivalents) | Polysulfanes and elemental sulfur distribution (HPLC, internal standard = 100) ([1]; 0.75 hydroxide ion equivalents) | Polysulfanes and elemental sulfur distribution (HPLC, internal standard = 100) ([1]; 1.0 hydroxide ion equivalents) | other results |
| --- | --- | --- | --- | --- | --- |
| COCCOCCOCCNC(=O)c1ccc2c(c1)SSSSS2 [Compound 6C, N-(2-(2-(2-Methoxyethoxy)ethoxy)ethyl)benzo[f][1,2,3,4,5]pentathiepine-7-carboxamide] | 362.4 | 289.2 | 222.9 | 163.9 | Time of ethanethiol-induced desulfuration ([2]; in aqueous methanol): ~ 2 min; Time of ethanethiol-induced desulfuration ([2]; in benzene): 4 h |
| COCCOCCOCCNC(=O)c1ccc2c(c1)SSS2 [Compound 6A, N-(2-(2-(2-Methoxyethoxy)ethoxy)ethyl)benzo[d][1,2,3]trithiole-5-carboxamide] | 10.9 | 13.2 | 14.2 | 14.2 | – |
| [S] [Compound S8, Elemental sulfur] | 12.3 | 23.1 | 26.7 | 32.4 | Fold lower solubility by comparison to 6A-F [3]: ~ 50 fold; Solubility in methanol [3, 8]: 330 ± 30 µg/mL (≈ 10.3 mM); Solubility in water [3, 8]: 0.14 ± 0.02 µg/mL (≈ 0.00437 mM); Solubility in ethanol [4]: 510 µg/mL (≈ 15.9 mM); Solubility in water [4]: 0.4 µg/mL (≈ 0.0125 mM) |
| Sc1ccccc1S [1,2-Benzenedithiol] | – | – | – | – | Effect on growth of PC3 cells (PC3 (prostate) cells; 48 h): stimulated the growth; IC50 PC-3 (PC3 (prostate) cells; 48 h incubation, 0–30 μM, 96-well plates): No effect; IC50 (DU145 (prostate) cells; Homo sapiens, DU-145, 48 h, read-out: IC50 DU145): > 30 µM; Inhibition of proliferation of DU145 cells (DU145 (prostate) cells; at concentrations of 10 μM and above, 48 h): ~ 40%; Effect on proliferation of MDA-MB-231 cells ([5]; 48 h): minimal effect; IC50 ([5]; Homo sapiens, MDA-MB-231, 48 h, read-out: IC50 MDA-MB-231): > 30 µM; IC50 [6]: 60 µM; Toxicity to the cancer cell lines (in words) [7]: nontoxic |
| COCCOCCOCCNC(=O)c1ccc2c(c1)SSSSSSSSS2 [Compound 6F, N-(2-(2-(2-Methoxyethoxy)ethoxy)ethyl)benzo[j][1,2,3,4,5,6,7,8,9]nonathiacyclo-undecine-11-carboxamide] | 2.1 | 3.7 | 3.8 | 3.1 | – |
| COCCOCCOCCNC(=O)c1ccc2ssssssc2c1 [Compound 6D, N-(2-(2-(2-methoxyethoxy)ethoxy)ethyl)benzo[g][1,2,3,4,5,6]hexathiocine-8-carboxamide] | 2.3 | 2.1 | 1.8 | 1.5 | – |
| COCCOCCOCCNC(=O)c1ccc2c(c1)SSSSSSS2 [Compound 6E, N-(2-(2-(2-Methoxyethoxy)ethoxy)ethyl)benzo[h][1,2,3,4,5,6,7]heptathionine-9-carboxamide] | 3.0 | 2.8 | 4.7 | 1.6 | – |
